OX1R antag-1: OX1R (HCRTR1) antagonists, primary screen, fluorescence, CHO/OX1R cells, Fluo-8 calcium, orexin A | Fluo-8 calcium fluorescence | inhibition, % at 5 µM | 330,000 tested, 0.43% active;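 active = inhibition above its plate's threshold, mean inhibition of all tested compounds on the plate plus 3 SD, cut at about 37% in these data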;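 also: 0% = orexin A challenge wells and 100% = SB-334867-A antagonist wells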
Target sequence (O43613 whole entry, looked up): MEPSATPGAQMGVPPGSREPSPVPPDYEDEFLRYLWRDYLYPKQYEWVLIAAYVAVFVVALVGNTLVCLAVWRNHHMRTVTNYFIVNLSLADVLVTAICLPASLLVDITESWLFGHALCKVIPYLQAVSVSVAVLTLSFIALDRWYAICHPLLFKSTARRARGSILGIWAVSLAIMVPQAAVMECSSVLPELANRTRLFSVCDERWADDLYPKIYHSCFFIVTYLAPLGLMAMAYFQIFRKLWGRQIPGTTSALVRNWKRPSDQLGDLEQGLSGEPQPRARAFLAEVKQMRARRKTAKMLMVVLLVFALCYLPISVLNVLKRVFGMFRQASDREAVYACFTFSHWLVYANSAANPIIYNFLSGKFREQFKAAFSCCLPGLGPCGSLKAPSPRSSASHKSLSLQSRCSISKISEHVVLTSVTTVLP
TAAR1 ag: human TAAR1 agonists, primary screen, Fluo-8 calcium fluorescence, CHO RD-HGA16 cells; Trace amine-associated receptor 1 (Homo sapiens), Q96RJ0; vehicle wells 0%, saturating PEA agonist 100%; activation, % at 3 µM; 360,000 tested, 0.99% active; AID 624467, 2012;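 active = activation above the mean activation of all test compounds in the run plus 3 SD, cut at about 38% in these data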
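System: CHO-derived RD-HGA16 cells with stable Gα16 and human TAAR1. Times: 17-24 h plating, Fluo-8 75 min 37 °C, 30 min RT. Measured by: calcium-sensitive Fluo-8 signal, excitation 470-495, emission 515-575 nm. Read-out basis: % activation relative to PEA EC100 response. Control set: DMSO and PEA EC100. Repeats: no replicates (n 1).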
OX1R antag-2: antagonists of human orexin 1 receptor (OX1R); Orexin/Hypocretin receptor type 1 (Homo sapiens), O43613; OX1R-expressing cells, FRET antagonist read-out; inhibition, % at 6.6 µM; 330,000 tested, 1.8% active; AID 485270, 2010; in the data active = inhibition mostly above about 38%, no sharp cut-off; inactive = mostly below about 40%;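 also: 0% = agonist challenge alone and 100% = reference antagonist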
GPR7 antag: GPR7 receptor antagonists, primary screen, cell-based, fluorescence, single concentration. inhibition, % at 4.4 µM. GPR7-expressing cells, fluorescence antagonist assay. 290,000 tested, 1.1% active. Neuropeptides B/W receptor type 1 (Homo sapiens), P48145; in the data active = inhibition above about 16%, passing the limit was not always enough;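 also: cells stimulated with the agonist NPW; 0% = agonist with vehicle and 100% = vehicle without agonist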
CHO parental Ca: ATP-evoked calcium signal inhibitors, parental CHO, primary screen, counter-screen for OX1R antagonist project, cell-based, fluorescence, Fluo-8 calcium dye; parental CHO-K1, ATP-induced calcium, Fluo-8 fluorescence; inhibition, % at 5.6 µM; 330,000 tested, 0.63% active; AID 463079, 2010;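 active = inhibition above that plate's mean sample inhibition plus 3 SD, cut at about 26% in these data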;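 also: 0% = ATP-challenged DMSO wells and 100% = DMSO wells without ATP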
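Assay system – parental CHO cells · Reagent – ATP stimulus · Detection – intracellular calcium via Fluo-8 no-wash fluorescent dye · Evaluation – percent inhibition of ATP-evoked calcium rise, normalized to controls · Controls – ATP wells versus no-ATP DMSO wells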
TAAR1 antagonist: human TAAR1 antagonists, primary screen, Fluo-8 calcium fluorescence, CHO RD-HGA16 cells | antagonist | 360,000 tested, 1.5% active | Trace amine-associated receptor 1 (Homo sapiens), Q96RJ0 | inhibition, % at 3 µM | AID 624466, 2012;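 active = inhibition above a per-plate cutoff, the mean inhibition of test compounds on that plate plus 3 SD, cut at about 49% in these data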;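 also: 0% = DMSO plus EC80 beta-PEA response and 100% = DMSO alone without agonist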
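Test system – hTAAR1-expressing CHO RD-HGA16 cells, Gα16-coupled · Also added – β-PEA at EC80 concentration, post-compound challenge · Compound – 3 µM, single point · Incubation – dye loading 75 min at 37 °C, then 30 min room temperature · Measured by – Fluo-8 intracellular calcium dye fluorescence, real-time kinetic reads · Benchmarks – vehicle and agonist controls · Replicates – singlicate, one well per test compound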
The depositor's hits bear a star; x = no result shown. The list is not random: actives were taken first. Their share in the collection is about 4.6%.

SMILES | OX1R antag-1 | TAAR1 ag | OX1R antag-2 | GPR7 antag | CHO parental Ca | TAAR1 antagonist
COc1cccc(N/C(N)=N/c2nc(C(F)(F)F)cc(=O)[nH]2)c1 | -16.3 | -0.6 | 21.1 | -6.3 | -13.6 | -3.8
O=C1NC[C@H](CCCCN2C[C@H](Cc3ccccc3)N(CC3CCCCC3)C(=O)C2=O)N(CCc2ccccc2)C1=O | x | -0.1 | x | x | x | -6.3
CC1CN=C(N(C(=O)Nc2ccccc2)C(C)c2ccccc2)S1 (centres undefined) | -16.3 | 10.8 | -0.4 | -7.8 | -20.6 | -2.4
Cc1ccc([C@H]2C[C@H](O)[C@@H](n3cc(C4CC4)nn3)CN2Cc2cccs2)cc1 | x | 41.3* | x | x | x | 41.4
CCC(=O)Nc1ccc(C(=O)NNC(=O)c2cccc(C)c2)cc1 | -6.6 | 2.1 | 0.8 | 9.0 | -0.6 | -9.6
O=S(=O)(c1ccccc1)c1ccc(N2CCCCCC2)cc1 | -17.3 | 8.3 | 24.1 | -23.9 | 36.5* | -2.6
COc1ccccc1NC(=O)Nc1nc(CC(=O)Nc2ccc(F)c(F)c2)cs1 | -13.2 | 12.7 | 34.2 | x | 13.1 | 42.4
Cc1cc(=O)oc2c(CN3CCCC3)c(O)ccc12 | -11.5 | 4.3 | 0.5 | -9.0 | -7.2 | -16.5
O=C1/C(=C/c2cccs2)SC(=S)N1CCC(=O)N1CCCCC1CCO (centres undefined) | 16.7 | 7.6 | 48.3* | 12.3 | -19.4 | 21.7
CN(C)c1ccc(NC(=O)/C=C/c2c(Cl)cccc2Cl)cc1 | 8.6 | 2.4 | 71.7* | 5.2 | -3.6 | -17.4
CN(c1ccc(OCC(=O)OCC(=O)Nc2ccc([N+](=O)[O-])cc2)cc1)S(=O)(=O)c1cccs1 | x | 41.2* | x | x | x | 59.6*
COc1ccc(-c2cc(C(=O)Nc3ccc(C(N)=O)cc3)c3ccccc3n2)cc1OC | 3.2 | 11.6 | 10.5 | -6.4 | -11.7 | 53.8*
O=C(COC(=O)C1CC2CCCC(C1)C2=O)NNC(=O)c1ccc([N+](=O)[O-])cc1 (centres undefined) | -15.4 | -0.1 | 69.2* | x | -0.2 | -15.9
CCN(CC)C(=O)c1ccc(COc2ccc(Cl)c(C)c2)o1 | -12.6 | 2.8 | 19.0 | 3.0 | 44.2* | 20.2
O=C(NCCO)OC1CC2CC1[C@H]1CCCCN1C2=O (some centres undefined) | x | 0.4 | x | x | x | 6.0
COc1cc(/C=C(\C#N)c2nc3c(s2)CCCC3)ccc1O | 94.4* | x | 13.8 | 3.1 | 82.3* | x
O=C(O)c1cc(N=Nc2c(O)ccc3ccccc23)cc(C(=O)O)c1 | x | 3.2 | x | 1.7 | x | -6.6
C[C@@H]1CC(=O)[C@H]2CC(CO)=CCC[C@@H]2[C@@]1(C)CC/C(=C/CO)CO | -7.5 | x | 11.8 | x | -15.9 | x
O=C(Nc1ccc(Cl)cc1)Nc1ccccc1NS(=O)(=O)c1cccs1 | -25.5 | 14.6 | 60.4* | -12.7 | -7.4 | 9.0
COC(=O)CN1C(=S)N(C)C(=O)/C1=C/c1cccs1 | -3.2 | 0.2 | 9.2 | 3.3 | 2.3 | -17.7
Cc1cc(C(=O)OCC(=O)Nc2nc(-c3ccccc3)cs2)c(C)o1 | -9.5 | -1.6 | 65.8* | 8.3 | -10.5 | 17.7
COc1cc2ccccc2cc1C(=O)Nc1ccc(Cc2ccncc2)cc1 | 44.7* | 18.7 | 21.3 | 1.6 | 38.2* | 41.2
Cc1cc(C)n(CCNC(=O)c2cc(COc3ccc4ncccc4c3)on2)n1 | -18.3 | 6.0 | 24.4 | -9.3 | 11.2 | -10.0
COC(=O)CNC(=O)CN(c1ccc(OC)cc1OC)S(=O)(=O)c1ccccc1 | 6.5 | 1.0 | 2.3 | x | -13.5 | 1.7
CC(=O)N/C(=C\c1ccccc1)C(=O)OCc1ccc(F)cc1 | x | 3.2 | x | -7.0 | x | -29.9
Cc1ccc(N(CC(=O)NC2CCCCC2)C(=O)CNC(=O)c2ccco2)cc1F | -2.4 | 14.2 | 8.1 | -9.0 | -15.5 | -1.3
CSc1cccc(NS(=O)(=O)c2ccc3c(c2)CCN3C(C)=O)c1 | 47.2 | 11.7 | 22.3 | 33.0 | 64.5* | 30.3
COc1cc(/C=C2/SC(=O)N(CC(=O)N3CCCC3)C2=O)ccc1Oc1ccc([N+](=O)[O-])cn1 | -13.8 | 0.7 | 9.8 | -21.1 | -2.5 | -5.9
CCn1c(=O)c(CCC(=O)NCC2CCCO2)c(C)c2c(C)nn(-c3ccccc3)c21 (centres undefined) | -44.8 | 1.4 | 11.5 | -15.8 | -23.3 | -0.2
